In ChEMBL document CHEMBL1121519, “Basic antiinflammatory compounds. N,N',N''-Trisubstituted guanidines” (J Med Chem, 1980):

Tests used:
[1] = tested on: Rattus norvegicus; experiment: Percent inhibition of carrageenan paw edema in rat, administered orally at a dose of one tenth of oral lethal dose in mice; format: functional
How it was run: (§1)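 1 h later, 0.1 mL of 1% carrageenan was injected into the right hind-paw plantar tissue. Paw swelling was measured by mercury-displacement plethysmometry 3 h after carrageenan, compared with controls.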

[2] = organism: Rattus norvegicus; experiment: Tested for inhibition in the rat paw not injected with […].; format: functional; set-up: concentration or dose not given beside the values
How it was run: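 Adjuvant-induced arthritis, female Lewis rats, six per group: M. butyricum in mineral oil (3 mg/mL, 0.1 mL) injected into right hind paw plantar tissue. Daily oral dosing from adjuvant day to day 28, 10 or 5 (mg/kg)/day according to mouse oral LD50 (≥1000 or <1000 mg/kg). Injected and noninjected paw swelling read by mercury-displacement plethysmometry on day 28.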

[3] = organism: Rattus norvegicus; experiment: Tested for inhibition in the rat paw injected with carrageenan.; format: functional; set-up: concentration or dose not given beside the values
[4] = tested on: Rattus norvegicus; experiment: Total score is the sum of scores obtained in the adjuvant arthritis, acute toxicity, carrageenan edema, and prostaglandin synthetase assay; format: functional
[5] = molecular target: Cyclooxygenase (Bos taurus) (UniProt O62664+O62698); experiment: Inhibition of prostaglandin synthetase in bovine seminal vesicle microsomes using Beckman liquid scintillation counter at 10 e-5 M; settings: Microsome
[6] = Toxic score (3) was measured as lethal dose in orally administered mice; format: toxicity, organism-based; settings: mouse, in vivo, po
How it was run: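 Score derived from mouse oral LD50 (Litchfield–Wilcoxon, four mice per dose), in mg/kg: >1000 = 3; 500-1000 = 2; <500 = 1.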

[7] = Lethal dose in mice determined by Litchfield and Wilcoxon methods after peroral administration.; format: toxicity, organism-based; settings: mouse, in vivo, po
How it was run: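 Median lethal dose found after oral dosing of mice, four mice per dose level, and calculated by the Litchfield–Wilcoxon method.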

[8] = organism: Rattus norvegicus; experiment: Tested for enhancement in the rat paw injected with carrageenan.; format: functional
[9] = organism: Rattus norvegicus; experiment: Average percent inhibition (arthritis score=0) of the swelling of both injected and non injected paw was measured; format: functional
How it was run: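 Adjuvant arthritis in inbred female Lewis rats, groups of six, acclimatized 2 weeks. Arthritis induced by injecting 0.1 mL M. butyricum in mineral oil (3 mg/mL) into right hind paw plantar tissue. Oral dosing daily from adjuvant day to day 28: 10 (mg/kg)/day if mouse oral LD50 ≥1000 mg/kg, else 5 (mg/kg)/day. Swelling of injected and noninjected paws measured day 28 by mercury-displacement plethysmometry; mean percent inhibition scored 0–3.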

[10] = tested on: Rattus norvegicus; experiment: Tested for percent enhancement of carrageenan paw edema in rat, administered orally at a dose of one tenth of oral lethal dose in mice; format: functional; how it was run: as §1
[11] = organism: Rattus norvegicus; experiment: Tested for enhancement in the rat paw not injected with carrageenan.; format: functional

| SMILES | Inhibition [1] [%] | inhibition [5] [%] | LD50 [7] [mg/kg] | further results |
| --- | --- | --- | --- | --- |
| CC(C)(C)/N=C(\Nc1nccs1)Nc1ccnc2cc(Cl)ccc12 | 61 | 5.5 | > 1000 | Inhibition [2]: 8%; Inhibition [3]: 26%; Total score [4]: 7; LD50 [6]: > 1000 mg/kg |
| CC(C)(C)/N=C(\Nc1nccs1)Nc1cc(C(F)(F)F)nc2ccccc12 | 28 | 75.4 | > 1000 | Inhibition [2]: 2%; Enhancement [8]: 6%; Total score [4]: 7; LD50 [6]: > 1000 mg/kg; Inhibition [9]: <10% |
| Cc1cc(N/C(=N/c2ccccc2C)Nc2nccs2)c2ccccc2n1 | 53 | 14.8 | > 1000 | – |
| Cc1cc(N/C(=N/C2CCCCC2)Nc2nnc(C)s2)c2ccccc2n1 | 56 | 36.2 | > 1000 | – |
| Cc1cc(N/C(=N/C(C)(C)C)Nn2cnnc2)c2ccccc2n1 | – | – | > 1000 | Enhancement [10]: 9% |
| CCOC(=O)c1csc(/N=C(\Nc2cc(C)nc3ccccc23)NC(C)(C)C)n1 | – | 71.8 | > 1000 | Enhancement [10]: 36% |
| COc1ccc2nccc(N/C(=N/C(C)(C)C)Nc3nccs3)c2c1 | 42 | 12.7 | > 1000 | – |
| c1ccc(-c2cc(N/C(=N/C3CCCCC3)Nc3nccs3)c3ccccc3n2)cc1 | 5 | 14 | > 1000 | – |
| Cc1nc2ccccc2c(N/C(=N/C2CCCCC2)Nc2nccs2)c1Cl | 19 | 8.1 | > 1000 | – |
| CC(C)(C)/N=C(\Nc1ccccc1)Nc1nccs1 | 24 | 6.4 | > 1000 | – |
| Cc1cc(NC(=N)NC(C)(C)C)c2ccccc2n1 | 5 | 11.7 | 100 | – |
| Cc1cc(N/C(=N/CC(C)C)Nc2nccs2)c2ccccc2n1 | 57 | 18 | 1000 | – |
| Cc1cc(N/C(=N/C2CCCCC2)Nc2nc3ccccc3s2)c2ccccc2n1 | 1 | 76.1 | > 1000 | Enhancement [11]: 4%; Enhancement [8]: 7%; Total score [4]: 6; LD50 [6]: > 1000 mg/kg; Inhibition [9]: <10% |
| CC(C)(C)/N=C(\Nc1ccc(Cl)cn1)Nc1nccs1 | 31 | 1 | > 1000 | – |
| CC(C)(C)/N=C(/Nc1nccs1)Nc1cccc2cccnc12 | 8 | 4.3 | > 1000 | – |
| CC(C)(C)/N=C(\Nc1ccc2ccccc2c1)Nc1nccs1 | – | 1.7 | > 1000 | Enhancement [10]: 17% |
| Cc1cc(N/C(=N/C2CCCCC2)Nc2nnc(S)s2)c2ccccc2n1 | 36 | 7 | > 1000 | – |
| CC(C)c1cc(N/C(=N/C2CCCCC2)Nc2nccs2)c2ccccc2n1 | 36 | 0 | > 1000 | – |
| CC(C)(C)/N=C(/Nc1nccs1)Nc1cccc2cnccc12 | 21 | -8.8 | > 1000 | – |
| CC(C)Cc1cc(N/C(=N/C(C)(C)C)Nc2nccs2)c2ccccc2n1 | 33 | 20 | 600 | – |
